RAM inhibit: inhibitors of the yeast RAM network | inhibition, % at 50 µM | S. cerevisiae dse1pr::URA3 reporter, 5-FOA growth OD615, 2 d; analog-sensitive cbk1-as2 kinase mutant strain | 190,000 compounds, 1.8% hits | AID 868;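 active = inhibition above a set limit, 3 SD over mean compound inhibition, cut at about 8.4% in these data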;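 also: 0% = DMSO-only wells with no growth and 100% = 10 µM 1-NA-PP1 full growth; inhibition rescues growth on 5-FOA so higher OD means more RAM inhibition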
WT yeast gro inh: growth inhibition of WT yeast, mitochondrial fusion screen. mitochondrial fusion phenotypic screen, WT strain. inhibition, % at 10 µM. 190,000 compounds, 2.1% hits. AID 1362; in the data active = inhibition above about 58%; tested in S. cerevisiae
Yeast lifespan up: extends the lifespan of yeast | S. cerevisiae growth with nicotinamide, OD615; deaD strain in restrictive glucose medium | inhibition of the nicotinamide effect, % at 10 µM | 130,000 compounds, 0.68% hits | AID 775;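 active = inhibition above a set limit, placed 3 SD over the median of all compounds, cut at about 26% in these data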;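 also: 0% = nicotinamide-treated wells and 100% = cells grown without nicotinamide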
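Assay system: DeaD-strain S. cerevisiae. Medium: CSMM-D glucose medium, restrictive. Reagent: nicotinamide, 1.5 mM, co-present with compound. Compound: 10 µM single point, 0.25% DMSO. Schedule: culture preincubation 4 h, compound exposure 48 h, both 30 °C. Detection: absorbance at 615 nm.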
Cl transport mod: KCC2 (human) Cl- transport modulation | Q9H2X9 | KCC2 cells, thallium flux FluoZin-2 fluorescence | B-score of Tl+ flux slope (higher = more flux/activation; lower = inhibition) at 10 µM | 190,000 compounds, 2.2% hits;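 active = thallium flux slope and its plate-corrected score both differing from the plate sample mean at a set confidence after two filtering rounds, in either direction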;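 also: slope of fluorescence scaled to starting intensity during 10 to 20 s after thallium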
Target sequence (Q9H2X9 whole entry, looked up): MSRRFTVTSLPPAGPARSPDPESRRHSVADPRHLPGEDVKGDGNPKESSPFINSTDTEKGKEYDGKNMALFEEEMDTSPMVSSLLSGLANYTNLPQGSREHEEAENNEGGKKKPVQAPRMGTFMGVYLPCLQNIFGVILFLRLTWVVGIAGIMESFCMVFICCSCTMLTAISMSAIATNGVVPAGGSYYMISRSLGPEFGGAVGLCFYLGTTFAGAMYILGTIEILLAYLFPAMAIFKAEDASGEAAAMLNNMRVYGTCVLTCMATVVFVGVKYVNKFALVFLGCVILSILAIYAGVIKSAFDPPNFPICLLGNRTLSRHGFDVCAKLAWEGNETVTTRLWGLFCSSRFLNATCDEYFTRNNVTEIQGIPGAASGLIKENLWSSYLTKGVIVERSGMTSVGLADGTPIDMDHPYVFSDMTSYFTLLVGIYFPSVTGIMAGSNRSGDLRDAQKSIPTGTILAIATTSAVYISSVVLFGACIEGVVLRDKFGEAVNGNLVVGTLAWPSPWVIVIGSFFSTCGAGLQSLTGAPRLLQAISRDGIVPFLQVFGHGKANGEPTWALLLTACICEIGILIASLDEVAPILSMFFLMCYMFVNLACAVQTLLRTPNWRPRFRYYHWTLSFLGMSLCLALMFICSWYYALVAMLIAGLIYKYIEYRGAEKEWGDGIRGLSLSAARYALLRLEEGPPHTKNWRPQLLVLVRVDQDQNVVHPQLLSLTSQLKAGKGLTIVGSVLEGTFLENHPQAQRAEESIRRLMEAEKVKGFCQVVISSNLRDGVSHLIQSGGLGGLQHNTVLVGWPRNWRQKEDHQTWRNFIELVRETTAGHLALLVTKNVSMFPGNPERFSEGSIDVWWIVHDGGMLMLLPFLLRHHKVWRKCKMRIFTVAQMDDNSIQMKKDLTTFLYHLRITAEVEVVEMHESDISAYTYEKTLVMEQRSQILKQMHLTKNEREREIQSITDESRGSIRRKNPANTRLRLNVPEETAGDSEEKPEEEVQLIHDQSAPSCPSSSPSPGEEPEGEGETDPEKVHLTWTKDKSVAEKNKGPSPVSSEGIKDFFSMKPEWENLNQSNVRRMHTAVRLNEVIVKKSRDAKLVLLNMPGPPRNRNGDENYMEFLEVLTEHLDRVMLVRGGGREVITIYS
BB579 growth dn: yeast BB579 growth reduction in restrictive medium; AID 804; S. cerevisiae BB579 growth, OD615, 48 h; inhibition, % at 10 µM; 140,000 compounds, 0.51% hits;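 active = inhibition above a set limit, 3 SD over the mean compound inhibition, cut at about 44% in these data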
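System: DeaD yeast strain BB579; buffer or medium: CSMM-D dextrose restrictive medium; technique: OD at 615 nm; schedule: 4 h cell preincubation, 48 h compound exposure, 30 °C humidified; doses: single 10 µM dose; controls: amphotericin B 10 µg/mL, positive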
Active calls of the source: *; x = no result shown. The list is not random: actives were taken first. Their share in the collection is about 5.5%.

SMILES | RAM inhibit | WT yeast gro inh | Yeast lifespan up | Cl transport mod | BB579 growth dn
COc1ccc(N(CC(=O)Nc2ccc3c(c2)OCO3)S(=O)(=O)c2ccccc2)cc1 | 4.2 | 12.5 | x | -1.23 | x
CSc1nc(=S)c2[nH]c(=S)[nH]c2[nH]1 | x | x | x | -0.173 | x
O=C(Cn1nc(Cl)nc1Cl)c1cc2ccccc2oc1=O | -0.3 | -6.4 | 41.8* | x | -29.3
COc1ccc(NC(=S)N(CCc2c(C)[nH]c3ccc(C)cc23)Cc2cccs2)cc1 | 2.5 | 66.2* | -0.5 | -1.22 | -8.0
COC(=O)C(OC(=O)c1ccc(OC)cc1)C(=O)OC | 0.0 | -2.5 | x | -0.299 | -11.8
O=C(CCC1CCCC1)c1c(O)c2ccccc2oc1=O | 0.3 | 4.6 | 32.5* | -0.0572 | -6.7
Cn1cc(/C=C/C(=O)N2CCCC(C(=O)c3ccc(C(C)(C)C)cc3)C2)cn1 (configuration not stated) | -0.5 | 24.6 | x | -1.22 | x
Cc1nnc(SCc2cc(=O)[nH]c(/N=C(\N)Nc3ccccc3Sc3ccccc3)n2)s1 | 9.0* | 3.8 | x | -0.286 | x
Cc1ccccc1Cn1cc(S(=O)(=O)CC(=O)Nc2nccs2)c2ccccc21 | 8.4* | 12.2 | -2.5 | -0.482 | -36.4
COCc1nnc(NC(=O)CSc2ccc(C)cc2)s1 | 3.5 | 0.9 | -17.5 | 0.711 | -54.0
COc1cccc(C(C)NC(=S)NCc2ccc(Cl)cc2)c1 (configuration not stated) | 0.4 | 66.1* | x | -1.79 | x
COc1ccc(C2NC(c3ccc(OC)cc3)C(c3ccccc3)C(=O)C2c2ccccc2)cc1 (configuration not stated) | 2.6 | 4.9 | 7.1 | -1.13 | -19.3
COc1ccc(C(C2C(=O)CC(C)(C)CC2=O)C2C(=O)CC(C)(C)CC2=O)cc1 | x | x | x | -0.000787 | x
Cc1ccc(NC(=O)CSc2ccccc2NC(=O)c2ccccc2Cl)cc1Cl | 2.4 | 19.7 | 1.7 | -0.0431 | -7.7
COc1ccc(OCC(O)CN(CCO)CC(O)Cn2ccc3ccccc32)cc1 (configuration not stated) | -0.4 | -15.0 | 9.0 | -0.0606 | -37.5
COc1ccccc1C(=O)C1CCCN(C(=O)c2cc(CC(C)C)nc(C)n2)C1 (configuration not stated) | 2.6 | 2.3 | x | -0.258 | x
CCCOc1ccc(N2C(=O)CC(SCc3nc4ccccc4[nH]3)C2=O)cc1 (configuration not stated) | 0.9 | 6.8 | x | 0.192 | x
COc1ccc(-c2csc(Nc3ccccc3)n2)cc1 | 5.3 | 68.6* | x | 0.985 | x
Cc1ccc(C(C)C)c(OCc2nnc(SCC(=O)Nc3ncc(C)s3)n2C)c1 | 8.6* | -11.8 | 7.5 | -0.014 | -72.8
COc1ccc(/C=C2\SC(N3CCc4ccccc4C3)=NC2=O)cc1 | 8.0 | 62.3* | 2.7 | -0.0808 | -26.6
CC(=O)Nc1nnc(-c2ccco2)o1 | 0.8 | 9.9 | x | 0.0795 | x
CC1CCCCN1Cc1nc2c(c(=O)n(C)c(=O)n2C)n1Cc1cccc2ccccc12 (configuration not stated) | x | 14.3 | x | x | x
O=c1c2cccnc2[nH]c(=S)n1CCCN1CCN(c2ccc(F)cc2)CC1 | 1.2 | 4.7 | -17.7 | 5.98* | -30.5
C=CCN(CC=C)S(=O)(=O)c1ccc(NC(=S)NC(=O)/C=C/c2ccccc2)cc1 | 10.0* | 7.1 | -7.7 | 0.079 | -17.3
COc1ccccc1-c1cc(C(F)(F)F)nc(NCc2cccs2)n1 | 10.0* | 64.8* | -1.3 | -0.158 | -43.0
SMILES | RAM inhibit | WT yeast gro inh | Yeast lifespan up | Cl transport mod | BB579 growth dn
COc1ccc(N2C(=O)CC2(C#N)c2ccc(OCc3ccccc3)cc2)cc1 (configuration not stated) | 10.7* | -5.6 | 5.5 | -1.14 | -23.3
O=c1c2c3c(sc2ncn1/N=C/c1ccc([N+](=O)[O-])o1)CCCC3 | 1.4 | -10.9 | 65.3* | 1.18 | 25.0
O=C(COc1ccc(Cl)cc1Cl)NNC(=S)Nc1ccc(F)cc1 | 4.1 | 61.7* | -2.8 | 4.06* | -19.2
CCOC(=O)c1c(NC(=O)CSc2ncccn2)sc2c1CCN(Cc1ccccc1)C2 | 1.5 | 32.0 | -0.2 | -0.178 | -28.6
CC1=CC(C)(C)N(S(=O)(=O)c2ccc(C)cc2)c2ccc(C)cc21 | 7.1 | 63.0* | 15.4 | -0.881 | -41.2
CCOc1ccc(/C=N/Nc2ccc(C(F)(F)F)cc2[N+](=O)[O-])cc1O | 3.4 | 12.6 | -0.3 | 0.105 | -39.3
c1ccc(-c2ccc(-c3ccccn3)nn2)nc1 | -0.9 | -1.1 | -9.8 | -0.0149 | 68.0*
O=C(CSC1=NCCS1)N1CCN(c2ccc(Cl)cc2)CC1 | -1.2 | 10.8 | -24.0 | -1.2 | 50.9*
C=C1SC(Nc2c(C)cc(C)cc2C)=NC12CCCCC2 | x | x | x | 0.000825 | x
O=C1c2ccccc2C(O)(c2ccccc2)N1c1ccncc1 (configuration not stated) | x | x | x | 0.295 | x
O=C(Nc1nc(=S)ss1)c1c(F)cccc1F | -0.1 | 78.8* | 1.3 | -1.22 | -49.2
COC(=O)CSc1nc(C)c(C)c(C)c1C(N)=O | 0.2 | -8.4 | x | 0.633 | x
OC(CNCCC1C=Nc2ccccc21)Cn1c2ccc(Cl)cc2c2cc(Cl)ccc21 (configuration not stated) | 1.6 | 97.5* | -11.6 | 1.01 | 99.2*
Cn1c(Sc2ccc(Br)cc2)c(C=O)c2ccccc21 | 10.2* | -0.2 | -6.8 | x | -30.9
CCOc1cc2[nH]c(=O)n(CCCC(=O)N(C)Cc3ccccc3)c(=O)c2cc1OCC | -0.4 | 8.5 | x | -0.156 | x
CCCCCCc1nc2ccccc2c(=O)n1NC(=O)c1c(O)c2cccc3c2n(c1=O)CCC3 | 0.4 | 65.5* | 15.8 | 0.459 | -30.2
CC(=O)Oc1c(C(=O)c2nnc(C)o2)c(=O)n(C)c2ccccc12 | 0.3 | -11.1 | 54.3* | 0.0868 | 19.0
O=C(O)CC(c1cccc2ccccc12)N1Cc2ccccc2C1=O (configuration not stated) | 2.0 | 3.1 | x | -0.372 | x
Cc1cc(C(C)(C)C)cc(S(=O)(=O)Nc2ccc(O)c(C(=O)O)c2)c1C | -0.1 | -0.3 | -3.9 | x | -14.3
CC/C(=C\C1CCCCC1)C(NP(=O)(c1ccccc1)c1ccccc1)c1ccccc1 (configuration not stated) | 4.7 | 78.8* | 9.5 | 0.721 | -24.0
O=C(/C=C/NNC(=O)c1ccccc1)c1ccc(Br)cc1 | 0.0 | -13.3 | 23.9 | 8.83* | -26.6
Cc1ccc(NC2(c3nnnn3-c3c(C)cccc3C)CCCCC2)cc1 | 2.1 | 81.8* | -0.3 | -0.0396 | 2.5
Cc1cccc(NC(=S)N(CCN2CCOCC2)Cc2cc3cc4c(cc3[nH]c2=O)OCCO4)c1 | 1.5 | -10.8 | x | 0.643 | x
COc1ccc(NC(=O)c2cc3n(n2)C(C(F)(F)F)CC(c2ccc4c(c2)OCO4)N3)cc1OC (configuration not stated) | 4.7 | 67.8* | -12.9 | -0.683 | 7.8
COc1ccc(COc2cc(-c3cccc(OC)c3)nc3ccc(NC(=O)c4ccc(C)cc4)cc23)cc1 | 8.6* | -6.4 | 3.1 | 0.121 | -39.4
Cc1ccc(N2CCN(C(=O)c3ccccc3)CC2)c(C)c1 | 2.9 | 20.4 | -8.8 | 0.024 | -32.4
CC(C)=CCN1CCN(Cc2cnc(C)s2)CC1CCO (configuration not stated) | 1.1 | -0.9 | x | 1.73 | x
Cc1ccc(S(=O)(=O)CNC(=S)c2cccc(Cl)c2)cc1 | -0.4 | 68.6* | -5.8 | 0.614 | 11.0
O=C(c1ccccc1)c1ccc2nc(-c3ccc(NC(=O)c4ccccc4Br)cc3)[nH]c2c1 | 8.7* | -26.9 | -0.1 | 0.188 | -34.0
